Published values gathered from unrelated publications.
Target: Dual specificity testis-specific protein kinase 1 (TESK1, Homo sapiens, UniProt Q15569)

| Compound | read-out | method | tested at | remaining binding [%] |
| --- | --- | --- | --- | --- |
| O=C(c1ccc(Nc2ncc(Cl)c(-c3ccc(Cl)s3)n2)cc1)N1CCC(N2CCCC2)CC1 | binding | competition with immobilised ligand | 1 µM | 99 |
| O=C(Nc1cnc(Oc2ccc(F)cc2)nc1)N1CCc2ncccc2[C@@H]1c1ccc(F)cc1 | cell-free assay | competition with immobilised ligand | 1 µM | 91 |
| COc1cnc(Nc2cccc(S(N)(=O)=O)c2)nc1N1CCN(c2ccccc2)CC1 | binding | competition with immobilised ligand | 1 µM | 100 |
| CN(C)c1ncc(F)c(-c2cnn3ncccc23)n1 | binding | – | 1 µM | 100 |
| CCN1CCN(Cc2ccc(C(=O)Nc3ccc(C)c(Oc4ccc5c(c4)CC(=O)N5)c3)cc2C(F)(F)F)CC1 | binding | competition with immobilised ligand | 1 µM | 100 |
| O=C(c1ccc(Nc2ncc(Cl)c(-c3cc4ccccc4s3)n2)cc1)N1CCC(N2CCCC2)CC1 | binding | competition with immobilised ligand | 1 µM | 81 |
| c1cncc(-c2cccc(Nc3nccc(NC4CCCCC4)n3)c2)c1 | binding | competition with immobilised ligand | 10 µM | 77 |
| CCCOc1ccc([C@H]2[C@H](C(=O)O)[C@@H](c3ccc4c(c3)OCO4)CN2CC(=O)Nc2c(CC)cccc2CC)cc1 | cell-free assay | competition with immobilised ligand | 1 µM | 89 |
| C[C@H]1CCN(c2nccc(-c3cnn4ncccc34)n2)C1 | binding | – | 1 µM | 100 |
| O=C(N[C@H]1CCCCC/C=C\C2C[C@@]2(C(=O)O)NC(=O)[C@@H]2C[C@@H](Oc3ccncc3)CN2C1=O)OC1CCCC1 (stereo partly drawn) | binding | competition with immobilised ligand | 1 µM | 97 |
| CN(C)c1nccc(-c2cnn3ncccc23)n1 | binding | – | 1 µM | 100 |
| CO[C@H]1CC[C@H](CNc2ccc(S(=O)(=O)NC(=O)c3ccc(N4CCN(CC5=C(c6ccc(Cl)cc6)CC(C)(C)CC5)CC4)cc3Oc3cnc4[nH]ccc4c3)cc2[N+](=O)[O-])CC1 | cell-free assay | competition with immobilised ligand | 1 µM | 100 |
| C=CC(=O)N1CCC(C(=O)NCC(=O)N2CCN(c3nc(-c4cnc(N)nc4C(F)F)nc(N4CCOCC4)n3)CC2)CC1 | binding | competition with immobilised ligand | 1 µM | 100 |
| CCS(=O)(=O)c1cc2cc(C[C@@](O)(CC(C)(C)c3ccc(F)cc3C(N)=O)C(F)(F)F)[nH]c2cn1 | cell-free assay | competition with immobilised ligand | 1 µM | 77 |
| O=C(Nc1c[nH]nc1C(=O)NC1CCNCC1)c1cc(F)cc(F)c1 | binding | competition with immobilised ligand | 1 µM | 100 |
| N[C@H]1CCN(c2nccc(-c3cnn4ncccc34)n2)C1 | binding | – | 1 µM | 86 |
| COc1ncc2cc3ccccc3nc2c1C#N | cell-free assay | competition with immobilised ligand | 5 µM | 94 |
| COc1ccnn2ncc(-c3ccnc(N(C)C)n3)c12 | binding | – | 1 µM | 100 |
| Cc1cc(NC(=O)c2cccc(S(F)(F)(F)(F)F)c2)cc(-n2ccn3nc(-c4cccnc4)cc23)c1 | cell-free assay | competition with immobilised ligand | 1 µM | 91.7 |
| F[C@@H]1CCN(c2nccc(-c3cnn4ncccc34)n2)C1 | binding | – | 1 µM | 67 |
| O=C(NCCCN1CCOCC1)c1ccc(Nc2ncc(Cl)c(-c3ccc(Cl)s3)n2)cc1 | binding | competition with immobilised ligand | 1 µM | 100 |
